# MT stabilizer: microtubule stabilization, imaging screen; 0.83% of 200,000 active; % tubulin-high responders, % at 10 µM; AID 2205; HeLa tubulin immunostaining HCS, 24 h; share of cells brighter than vehicle mean+2SD;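 active = plate Z-score above 3 for both tubulin-high and condensed-nucleus cell shares, with cell loss under 80%, at 10 µM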;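 also: anti alpha tubulin signal scored within the nucleus-defined area of each cell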
# bCat nuc transl: beta-catenin nuclear translocation modulation | HeLa beta-catenin nuclear translocation, immunofluorescence imaging | nuclear translocation activity, % at 5 µM | 0.3% of 190,000 active | AID 1665;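 active = nuclear translocation activity above 50% at 5 µM, with a well cell count of 50 or more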;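 also: per-cell ratio of nuclear to cytoplasmic median beta-catenin stain intensity; plate controls were DMSO negative control for no effect and GSK-3 inhibitor IX positive control for full effect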
#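 Signal – beta-catenin immunofluorescence imaging with DAPI · Test system – human HeLa cell line · Dosing – 5 µM primary single dose, 0.1% DMSO, 0.02–20 µM confirmation series · Measure – % activation, nuclear-to-cytoplasmic median beta-catenin signal ratio per cell · Incubation – 24 h compound exposure at 37°C, 5% CO2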
# KCC2 mod: modulates chloride dependent transport by human KCC2; Q9H2X9; KCC2 cells, thallium flux FluoZin-2 fluorescence; B-score of Tl+ flux slope (higher = more flux/activation; lower = inhibition) at 10 µM; 2.2% of 190,000 active;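 active = thallium flux slope and its plate-corrected score both differing from the plate sample mean at a set confidence after two filtering rounds, in either direction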;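 also: slope of fluorescence scaled to starting intensity during 10 to 20 s after thallium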
# Target sequence (Q9H2X9 whole entry, looked up): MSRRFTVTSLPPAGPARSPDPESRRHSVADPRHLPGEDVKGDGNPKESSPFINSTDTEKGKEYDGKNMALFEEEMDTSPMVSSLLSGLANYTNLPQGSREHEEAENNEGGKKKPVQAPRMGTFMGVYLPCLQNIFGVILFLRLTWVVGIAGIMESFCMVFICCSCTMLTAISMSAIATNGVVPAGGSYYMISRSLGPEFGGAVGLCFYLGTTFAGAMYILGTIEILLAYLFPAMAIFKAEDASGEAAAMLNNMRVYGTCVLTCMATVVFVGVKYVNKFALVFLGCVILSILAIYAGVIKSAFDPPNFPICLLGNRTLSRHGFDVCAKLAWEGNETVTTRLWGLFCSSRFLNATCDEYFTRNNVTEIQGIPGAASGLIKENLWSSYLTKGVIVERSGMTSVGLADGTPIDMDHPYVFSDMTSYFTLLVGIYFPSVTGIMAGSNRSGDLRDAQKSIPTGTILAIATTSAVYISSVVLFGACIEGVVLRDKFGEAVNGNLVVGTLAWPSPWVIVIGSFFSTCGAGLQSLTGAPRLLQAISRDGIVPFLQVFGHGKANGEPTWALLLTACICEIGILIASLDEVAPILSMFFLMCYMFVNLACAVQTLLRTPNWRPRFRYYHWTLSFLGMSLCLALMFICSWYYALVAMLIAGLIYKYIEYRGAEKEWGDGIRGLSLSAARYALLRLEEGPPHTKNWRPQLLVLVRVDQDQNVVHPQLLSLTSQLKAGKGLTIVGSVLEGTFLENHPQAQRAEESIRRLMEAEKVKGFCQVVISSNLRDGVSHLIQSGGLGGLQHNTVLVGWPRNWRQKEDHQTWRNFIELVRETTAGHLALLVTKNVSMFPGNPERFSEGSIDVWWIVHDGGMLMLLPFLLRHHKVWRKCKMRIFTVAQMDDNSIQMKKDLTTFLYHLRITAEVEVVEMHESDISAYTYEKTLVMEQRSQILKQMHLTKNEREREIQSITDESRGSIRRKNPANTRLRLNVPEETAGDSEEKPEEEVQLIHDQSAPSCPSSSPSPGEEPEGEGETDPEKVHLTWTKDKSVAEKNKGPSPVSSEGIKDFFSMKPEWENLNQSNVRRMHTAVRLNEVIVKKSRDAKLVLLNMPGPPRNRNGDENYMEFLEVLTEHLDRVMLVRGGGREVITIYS
# Pf gamet viab: inhibitors of late stage P. falciparum gametocyte viability; 0.065% of 150,000 active; inhibition, % at 10.9 µM; AID 743093; P. falciparum stage V gametocytes, ATP luminescence, 24 h;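 active = inhibition above the mean plus 3 SD of compounds within the control limits, set per campaign, cut at about 38% in these data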;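 also: 0% = DMSO wells and 100% = medium only without gametocytes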
# WT yeast gro inh: growth inhibition of WT yeast, mitochondrial fusion screen; mitochondrial fusion phenotypic screen, WT strain; inhibition, % at 10 µM; 2.1% of 190,000 active; AID 1362; in the data active = inhibition above about 58%; tested in S. cerevisiae
# * = called active by the depositor; x = no result given. The list is not random: actives were taken first. Their share in the collection is about 4%.
SMILES,MT stabilizer,bCat nuc transl,KCC2 mod,Pf gamet viab,WT yeast gro inh
Cn1ncc2c(N3CCC(Cc4ccccc4)CC3)ncnc21,5.3,0.6,-2.77,x,20.7
C/C(Cn1nnc2ccccc21)=N\NC(=O)c1ccc(Br)cc1,1.9,1.8,0.00367,-19.0,8.9
CCc1cccc(CC)c1NC(=S)NCCc1c(C)[nH]c2ccc(C)cc12,6.0,1.9,-0.197,x,78.2*
CCOC(=O)c1ccc(NCc2cccnc2)cc1,x,x,x,0.3,x
O=C(Nc1ncc([N+](=O)[O-])s1)c1cccc([N+](=O)[O-])c1,x,-0.7,x,x,x
Cn1c(-c2ccc(F)cc2)cnc1NCc1cccc(F)c1,14.5*,38.1,0.319,x,5.1
CCN(CC)c1ccc(/C=N/NC(=O)Nc2nonc2N)cc1,4.8,-1.7,x,10.6,-1.7
Cc1cc(Nc2cccc(C(F)(F)F)c2)n2nc(C)nc2n1,4.2,0.5,-0.384,13.2,79.1*
COc1ccc(C(=O)n2c(-c3ccco3)nc3ccccc32)cc1,23.5*,74.6*,x,x,22.1
CC(C)=C(NC(=O)c1ccccc1)C(=O)Nc1cccc(C(=O)O)c1,1.1,-0.3,0.893,x,-13.1
Cc1ccc(S(=O)(=O)N2CCCCC2)cc1NC(=O)c1ccccn1,x,0.0,0.00806,3.6,x
CN(c1ccc(O)cc1)c1nc(-c2cccs2)cs1,4.8,0.4,-2.75,-14.6,66.5*
COc1ccc(-c2nn3c(-c4ccccc4)nnc3s2)cc1,2.8,5.6,-0.289,19.6,20.9
O=C(O)CSc1cc(C(=O)c2ccccc2O)cn2c(=O)c3c4c(sc3nc12)CCCC4,x,0.2,-0.189,5.6,x
Cc1ccc(Cn2ncc3c(N4CCN(Cc5ccc(Cl)cc5)CC4)ncnc32)cc1,5.3,-2.1,x,3.3,63.5*
CCOC(=O)Cc1csc(NC(=S)NC(=O)C(C)(C)C)n1,1.7,8.6,15.5*,x,5.3
S=c1nc(-c2ccccc2)[nH]c2ccccc12,7.5,-2.9,39.6*,-19.6,4.8
COc1ccc(NC(=S)NCCc2ccc(S(N)(=O)=O)cc2)c(OC)c1,3.3,-1.6,0.809,-3.6,-16.2
CN1CCN(C2=Cc3ccccc3Sc3cc(F)ccc32)CC1,4.6,0.6,0.348,x,94.5*
COCCCn1c(SCC(=O)NC(C)(C)C)nnc1-c1ccccc1,2.2,-0.5,-0.689,x,66.0*
N#Cc1ccccc1Sc1ccccc1C(=O)Nc1ccc(Br)cc1,1.6,2.1,-0.757,x,76.6*
CC1=NNC(=O)C(CC(=O)Nc2ccc(Cl)c(Cl)c2)C1 (stereo unspecified),4.4,x,-0.364,x,11.0
Fc1ccccc1CSc1nnc(-c2cnccn2)n1Cc1ccco1,2.8,-1.7,x,19.9,7.6
COC(=O)c1ccc(NC(=O)C2CC(=O)N(c3ccc(C)cc3)C2)cc1 (stereo unspecified),2.4,-3.5,0.0925,8.8,3.6
CS(=O)(=O)N1CC(C(=O)NC2CC2)Oc2ccc(Cl)cc21 (stereo unspecified),0.5,-1.1,x,x,6.5
SMILES,MT stabilizer,bCat nuc transl,KCC2 mod,Pf gamet viab,WT yeast gro inh
COc1cc(-c2nnc3n2N=C(c2ccccc2)CS3)cc(OC)c1OC,45.9*,92.9*,-0.383,9.6,-2.2
N#CC1=C(SCC(=O)c2ccc(Cl)cc2)NC2=C(C(=O)CCC2)C1c1ccco1 (stereo unspecified),x,83.2*,x,3.2,17.5
Cc1ccc(Sc2ccc(NC(=O)CCl)cc2)c(C)c1,2.0,2.1,1.15,16.1,64.0*
CC1=NN(c2nc3ccccc3[nH]2)C(=O)/C1=C/N(C)C,2.7,-1.0,0.611,x,85.0*
Cc1ccc(C)c(OCc2n[nH]c(=S)o2)c1,x,-0.5,-0.53,15.3,x
COC(=O)C1CSC(C(=O)OC)N1C(=O)Nc1ccc(Cl)cc1 (stereo unspecified),1.6,0.5,x,-1.7,-11.5
COc1ccccc1/C=C\C=N\n1c(C2CCCCC2)n[nH]c1=S,1.4,-1.0,-0.688,-8.3,70.3*
Cc1ccc(C)c(C(=O)CC2(O)C(=O)N(C)c3ccccc32)c1 (stereo unspecified),0.8,-5.5,-0.296,24.6,5.3
CC(C)NC(=O)c1nn2c(C(F)(F)F)cc(-c3ccco3)nc2c1Cl,2.9,0.6,-0.273,-7.7,-3.7
CCNC(=S)NNC(=O)c1cc(-c2ccc(OC)cc2)nc2ccccc12,5.2,x,1.18,x,67.5*
Cc1cccc(C)c1N1CCN(c2ccc3nnc(C(F)(F)F)n3n2)CC1,3.0,-2.7,0.519,0.9,77.6*
CN(C)S(=O)(=O)c1cccc(C(=O)NCC2CCCO2)c1 (stereo unspecified),2.8,x,-1.11,9.4,97.1*
COc1cc(C(=O)N2CCCc3ccccc32)cc(OC)c1OC,38.7*,53.3*,-1.09,-11.4,-3.9
CC(C)(C)n1nnnc1C(c1ccc(F)cc1)N(Cc1ccc(F)cc1)Cc1ccco1 (stereo unspecified),3.6,-0.5,0.103,-4.3,58.6*
Cc1nc2c3ccccc3n(CCN3CCCCC3)c2s1,4.1,-3.7,x,x,-2.3
CSCC[C@H](NC(=O)C1=NN(c2c(F)c(F)cc(F)c2F)C(=O)CC1)c1nc2ccccc2[nH]1,x,-1.1,-0.456,-14.9,x
O=C(O)CCn1c(SCCc2ccccc2)nc2ccccc21,x,x,x,-12.6,x
O=C(CN1C(=O)COc2ccccc21)NCc1ccc(C(=O)O)cc1,2.8,-7.7,x,x,6.4
COc1cc(C2NCC(c3ccc(Cl)cc3Cl)c3c2[nH]c2ccccc32)cc(OC)c1OC (stereo unspecified),2.4,x,0.15,10.6,81.9*
Cc1cc(S(=O)(=O)Nc2cc(C)c(O)c(C)c2)c(C)s1,1.1,-0.6,0.0428,11.1,17.4
COc1ccc(OC)c(NC(=S)NCCSc2ccc(C)cc2)c1,1.1,1.5,-1.16,13.8,66.7*
CCN(CC)C(=O)N1CCc2ccccc21,2.0,1.1,0.199,-23.3,4.3
COc1ccc(/C(C)=N/OC/C(O)=C(\C#N)c2nc3ccccc3[nH]2)cc1OC,15.7*,2.6,-0.0536,4.5,-5.6
CCc1cccc(CC)c1NC(=S)NC(C)c1ccccc1 (stereo unspecified),3.8,0.1,-1.25,-21.7,60.1*
Clc1cccc(Cl)c1Cn1cnc2c(N3CCCCCC3)ncnc21,2.3,x,0.00863,x,74.8*
SMILES,MT stabilizer,bCat nuc transl,KCC2 mod,Pf gamet viab,WT yeast gro inh
COc1ccccc1-n1c(SCC(=O)NC2CCS(=O)(=O)C2)nc2cc([N+](=O)[O-])ccc21 (stereo unspecified),2.2,1.9,2.27,-11.8,3.9
CCOC(=O)c1c(NC(=S)Nc2ccccc2)sc2c1CC(C)(C)SC2,3.4,-2.1,2.07,19.4,8.8
COc1ccc(OC)c(/C=N/Nc2nncn2/N=C/c2cc(OC)ccc2OC)c1,31.5*,x,-2.98,25.6,-3.1
COc1ccccc1N1CCN(c2ncnc3c2oc2ccccc23)CC1,26.8*,74.0*,x,x,60.6*
Nc1nc(-c2ccc(Br)cc2)cs1,2.6,-0.8,-1.75,x,22.8
CCCc1cc(C(=O)Cc2ccc(F)cc2)c(O)cc1O,5.0,-0.7,-1.63,-23.6,81.6*
Cc1ccc(Nc2nc(-c3cccs3)cs2)nc1,2.4,-0.8,1.98,12.0,69.5*
O=C(Nc1nnc(-c2cccs2)o1)c1cccc(F)c1,6.2,x,26.2*,x,46.1
